Assay results from ChEMBL document CHEMBL1124666, “Novel linked antiviral and antitumor agents related to netropsin and distamycin: synthesis and biological evaluation” (1989).
Converted amounts (≈) assume the structure as drawn.

How the values were obtained:
Vaccinia virus [1] = experiment: Minimum inhibitory concentration against vaccinia virus in Vero cell cultures of experiment 2; format: functional; conditions: Orthopoxvirus vaccinia
[2] = Minimum cytotoxic concentration in primary rabbit kidney (PRK) cell cultures; format: functional, Oryctolagus cuniculus
Vaccinia virus [3] = experiment: (§1) Minimum inhibitory concentration against vaccinia virus in primary rabbit kidney cell cultures of experiment 2; format: functional, Orthopoxvirus vaccinia; conditions: Orthopoxvirus vaccinia; read-out: MIC
[4] = Inhibition of Moloney Murine Leukemia Associated Reverse Transcriptase; format: functional, Mus musculus
Vaccinia virus [5] = experiment: Minimum cytotoxic concentration against vaccinia virus embryonic skin muscle cell cultures; format: functional; conditions: Orthopoxvirus vaccinia
Vaccinia virus [6] = experiment: Minimum inhibitory concentration against vaccinia virus embryonic skin muscle cell cultures; format: functional; conditions: Orthopoxvirus vaccinia
Human alphaherpesvirus 1 = experiment: Minimum inhibitory concentration against Herpes simplex virus 1(KOS); format: functional
P388 = experiment: Inhibitory effect on the proliferation of murine leukemia (P388) cells; format: functional; conditions: Mus musculus, read-out: ID50 (the source's name)
Vaccinia virus [7] = experiment: Minimum cytotoxic concentration against vaccinia virus in primary rabbit kidney cell cultures; format: functional; conditions: Orthopoxvirus vaccinia
Human alphaherpesvirus 2 = experiment: Minimum inhibitory concentration against Herpes simplex virus 2(G); format: functional
[8] = test system: Vesicular stomatitis virus; experiment: Minimum inhibitory concentration against Vesicular stomatitis virus; format: functional
L1210 = experiment: Inhibitory effect on the proliferation of murine leukemia (L1210 ) cells; format: functional; conditions: Mus musculus, read-out: ID50 (the source's name)
Vaccinia virus [9] = experiment: Minimum inhibitory concentration against vaccinia virus in primary rabbit kidney cell cultures of experiment 1; format: functional; conditions: Orthopoxvirus vaccinia
[10] = Inhibitory effect on the proliferation of human T-lymphoblast (Molt/4F ) cells; format: functional; conditions: read-out: ID50 (the source's name)
Raji = experiment: Inhibitory effect on the proliferation of human B lymphoblast (Raji ) cells; format: functional; conditions: read-out: ID50 (the source's name)
Vaccinia virus [11] = experiment: as §1; format: functional; conditions: Orthopoxvirus vaccinia
Vaccinia virus [12] = experiment: Minimum inhibitory concentration against vaccinia virus in Vero cell cultures of experiment 1; format: functional; conditions: Orthopoxvirus vaccinia
FM3A = experiment: Inhibitory effect on the proliferation of murine mammary carcinoma (FM3A ) cells; format: functional; conditions: Mus musculus, read-out: ID50 (the source's name)
Calf thymus DNA = experiment: Relative binding constant to calf thymus DNA; format: nucleic-acid assay; conditions: Bos taurus
In short: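 Ethidium displacement: Tris-EDTA buffer pH 8 with 1.3 μM ethidium bromide and calf thymus DNA (1.35 μM final); drug aliquots added, fluorescence read after a few minutes' equilibration (excitation 525 nm, emission 600 nm). Drug level giving 50% fluorescence decrease converted to relative binding constant taking ethidium binding constant as 10^7 M-1.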

Vaccinia virus [13] = experiment: Minimum inhibitory concentration against Vaccinia virus; format: functional; conditions: Orthopoxvirus vaccinia
Vaccinia virus [14] = experiment: Minimum cytotoxic concentration against vaccinia virus in Vero cell cultures; format: functional; conditions: Orthopoxvirus vaccinia
Vaccinia virus [15] = experiment: Minimum cytotoxic concentration against vaccinia virus in HeLa cell cultures; format: functional; conditions: Orthopoxvirus vaccinia

Row | Structure (SMILES) | MIC (Vaccinia virus [1]) | MCC [2] | MIC (Vaccinia virus [3]) | ID50 [4] | MCC (Vaccinia virus [5]) | MIC (Vaccinia virus [6]) | MIC (Human alphaherpesvirus 1) | IC50 (P388) | MCC (Vaccinia virus [7]) | MIC (Human alphaherpesvirus 2) | MIC [8] | IC50 (L1210) | MIC (Vaccinia virus [9]) | IC50 (Raji) | MIC (Vaccinia virus [11]) | MIC (Vaccinia virus [12]) | Binding constant (Calf thymus DNA) | MIC (Vaccinia virus [13]) | MCC (Vaccinia virus [14]) | MCC (Vaccinia virus [15]) | also measured
1 | Cl.Cl.Cn1cc(NC(=O)c2cc(NC(=O)CCCCC(=O)Nc3cc(C(=O)Nc4cc(C(=O)NCCC(=N)N)n(C)c4)n(C)c3)cn2C)cc1C(=O)NCCC(=N)N | 2 µg/mL | >40 µg/mL | 0.7 µg/mL | 57.2 µg/mL | 100 µg/mL | 7 µg/mL | > 10 µg/mL | 1.05 µg/mL | > 40 µg/mL | > 10 µg/mL | > 10 µg/mL | 24.3 µg/mL | 100 µg/mL | 13.3 µg/mL | 2 µg/mL | 1 µg/mL | 1e+07 M⁻¹ | 0.7 µg/mL | > 400 µg/mL | > 400 µg/mL | IC50 [10]: 5.62 µg/mL; IC50 (FM3A): 57.8 µg/mL
2 | NC(=O)c1ncn([C@@H]2O[C@H](CO)[C@@H](O)[C@H]2O)n1 [RIBAVIRIN] | 20 µg/mL (≈ 81.9 µM) | >400 µg/mL | 20 µg/mL (≈ 81.9 µM) |  | > 400 µg/mL | 70 µg/mL (≈ 287 µM) | > 400 µg/mL |  | > 400 µg/mL | 300 µg/mL (≈ 1230 µM) | > 400 µg/mL |  | 20 µg/mL (≈ 81.9 µM) |  | 7 µg/mL (≈ 28.7 µM) | 7 µg/mL (≈ 28.7 µM) |  | 20 µg/mL (≈ 81.9 µM) | > 400 µg/mL | > 400 µg/mL | 
3 | Cl.Cl.Cn1cc(NC(=O)c2cc(NC(=O)c3cc(NC(=O)CCC(=O)Nc4cc(C(=O)Nc5cc(C(=O)Nc6cc(C(=O)NCCC(=N)N)n(C)c6)n(C)c5)n(C)c4)cn3C)cn2C)cc1C(=O)NCCC(=N)N | > 4 µg/mL |  | > 10 µg/mL | >400 µg/mL | > 4 µg/mL | > 4 µg/mL |  | > 20 µg/mL | > 4 µg/mL |  |  | > 100 µg/mL | > 4 µg/mL | 41.4 µg/mL | > 4 µg/mL | > 4 µg/mL |  |  | > 4 µg/mL | > 20 µg/mL | IC50 [10]: 2.85 µg/mL; IC50 (FM3A): 4.29 µg/mL
4 | Cl.Cl.Cn1cc(NC(=O)c2cc(NC(=O)CCCCCCC(=O)Nc3cc(C(=O)Nc4cc(C(=O)NCCC(=N)N)n(C)c4)n(C)c3)cn2C)cc1C(=O)NCCC(=N)N | 7 µg/mL | >10 µg/mL | 2 µg/mL | 21.3 µg/mL | > 200 µg/mL | 0.07 µg/mL | > 10 µg/mL | 0.7 µg/mL | > 40 µg/mL | > 10 µg/mL | > 10 µg/mL | 3.34 µg/mL | 0.7 µg/mL | 2.14 µg/mL | 2 µg/mL | 7 µg/mL | 2.5e+07 M⁻¹ | 0.2 µg/mL | > 40 µg/mL | > 200 µg/mL | IC50 [10]: 1.74 µg/mL; IC50 (FM3A): 3.15 µg/mL
5 | Cn1cc(NC(=O)c2cc(NC(=O)CNC(=N)N)cn2C)cc1C(=O)NCCC(=N)N |  |  |  |  |  |  |  |  |  |  |  |  |  |  |  |  | 1.9e+07 M⁻¹ |  |  |  | 
6 | O=C(O)C1=CC(=C(c2ccc(O)c(C(=O)O)c2)c2ccc(O)c(C(=O)O)c2)C=CC1=O [AURINTRICARBOXYLIC ACID] |  |  |  | 1.42 µg/mL (≈ 3.36 µM) |  |  |  |  |  |  |  |  |  |  |  |  |  |  |  |  | 
7 | Cl.Cl.Cn1cc(NC(=O)c2cc(NC(=O)CCCC(=O)Nc3cc(C(=O)Nc4cc(C(=O)NCCC(=N)N)n(C)c4)n(C)c3)cn2C)cc1C(=O)NCCC(=N)N | 150 µg/mL | >200 µg/mL | 40 µg/mL | 39.9 µg/mL | 400 µg/mL | 7 µg/mL | > 200 µg/mL | 6.4 µg/mL | > 200 µg/mL | 200 µg/mL | > 200 µg/mL | > 100 µg/mL | 20 µg/mL | > 100 µg/mL | 20 µg/mL | 70 µg/mL | 1.8e+07 M⁻¹ | 7 µg/mL | > 400 µg/mL | > 400 µg/mL | IC50 [10]: > 100 µg/mL; IC50 (FM3A): > 100 µg/mL
8 | Cl.Cl.Cn1cc(NC(=O)c2cc(NC(=O)CCCCCCCCC(=O)Nc3cc(C(=O)Nc4cc(C(=O)NCCC(=N)N)n(C)c4)n(C)c3)cn2C)cc1C(=O)NCCC(=N)N | > 40 µg/mL | >40 µg/mL | 20 µg/mL | 20.9 µg/mL | > 100 µg/mL | 0.2 µg/mL | > 10 µg/mL | 0.98 µg/mL | > 40 µg/mL | > 10 µg/mL | > 10 µg/mL | 4.21 µg/mL | 2 µg/mL | 3.24 µg/mL | 2 µg/mL | 20 µg/mL | 1.7e+07 M⁻¹ | 0.7 µg/mL | > 40 µg/mL | 100 µg/mL | IC50 [10]: 2.97 µg/mL; IC50 (FM3A): 22.1 µg/mL
9 | Nc1ncnc2c1ccn2[C@@H]1O[C@H](CO)[C@@H](O)[C@H]1O [TUBERCIDIN] | 0.02 µg/mL (≈ 0.0751 µM) | >1 µg/mL | 0.2 µg/mL (≈ 0.751 µM) |  | > 0.1 µg/mL | 0.07 µg/mL (≈ 0.263 µM) | > 0.4 µg/mL |  | > 0.4 µg/mL | > 0.4 µg/mL | 0.2 µg/mL (≈ 0.751 µM) |  | > 0.1 µg/mL |  | 0.2 µg/mL (≈ 0.751 µM) | 0.02 µg/mL (≈ 0.0751 µM) |  | > 0.1 µg/mL | > 0.4 µg/mL | > 1 µg/mL | 
10 | Cl.Cl.Cn1cc(NC(=O)c2cc(NC(=O)CC(=O)Nc3cc(C(=O)Nc4cc(C(=O)NCCC(=N)N)n(C)c4)n(C)c3)cn2C)cc1C(=O)NCCC(=N)N | 2 µg/mL | >10 µg/mL | 2 µg/mL | 39 µg/mL | > 40 µg/mL | 0.2 µg/mL | > 4 µg/mL | 0.91 µg/mL | 40 µg/mL | > 4 µg/mL | > 10 µg/mL | 28.5 µg/mL | 2 µg/mL | 3.39 µg/mL | 2 µg/mL | 2 µg/mL | 3.6e+07 M⁻¹ | 0.2 µg/mL | > 40 µg/mL | > 40 µg/mL | IC50 [10]: 2.85 µg/mL; IC50 (FM3A): 5.87 µg/mL
11 | Cn1cc(NC(=O)c2cc(NC(=O)CCC(=O)Nc3cc(C(=O)Nc4cc(C(=O)NCCC(=N)N)n(C)c4)n(C)c3)cn2C)cc1C(=O)NCCC(=N)N |  |  |  |  |  |  |  |  |  |  |  |  |  |  |  |  | 7.2e+07 M⁻¹ |  |  |  | 
12 | Cl.Cl.Cn1cc(NC(=O)c2cc(NC(=O)CCCCCCCC(=O)Nc3cc(C(=O)Nc4cc(C(=O)NCCC(=N)N)n(C)c4)n(C)c3)cn2C)cc1C(=O)NCCC(=N)N | 70 µg/mL | >100 µg/mL | 20 µg/mL | 34.2 µg/mL | > 100 µg/mL | 0.7 µg/mL | > 40 µg/mL | 0.75 µg/mL | > 100 µg/mL | > 40 µg/mL | > 100 µg/mL | 10.8 µg/mL | 7 µg/mL | 4.36 µg/mL | 7 µg/mL | 40 µg/mL | 9e+06 M⁻¹ | 0.2 µg/mL | > 200 µg/mL | > 200 µg/mL | IC50 [10]: 3.3 µg/mL; IC50 (FM3A): 32 µg/mL
13 | Nc1nccc2c1ncn2[C@@H]1C[C@H](CO)[C@@H](O)[C@H]1O [3-DEAZAARISTEROMYCIN A] | 0.2 µg/mL (≈ 0.757 µM) | >400 µg/mL | 0.7 µg/mL (≈ 2.65 µM) |  | > 400 µg/mL | 2 µg/mL (≈ 7.57 µM) | > 400 µg/mL |  | > 400 µg/mL | 300 µg/mL (≈ 1140 µM) | 0.7 µg/mL (≈ 2.65 µM) |  | 2 µg/mL (≈ 7.57 µM) |  | 2 µg/mL (≈ 7.57 µM) | 0.2 µg/mL (≈ 0.757 µM) |  | 2 µg/mL (≈ 7.57 µM) | > 200 µg/mL | > 400 µg/mL | 
14 | Cn1cc(NC(=O)c2cc(NC(=O)c3cc(NC=O)cn3C)cn2C)cc1C(=O)NCCC(=N)N [STALLIMYCIN] |  |  |  |  |  |  |  | > 20 µg/mL |  |  |  | 27 µg/mL (≈ 56.1 µM) |  | 24 µg/mL (≈ 49.8 µM) |  |  | 8e+06 M⁻¹ |  |  |  | IC50 (FM3A): 31 µg/mL (≈ 64.4 µM)
